In the library only some 3.6% were active in any assay of this set; here they are far more common.
VIM-2 inhibitor = VIM-2 metallo-beta-lactamase inhibitors, primary screen, biochemical, epi-absorbance readout, Pseudomonas aeruginosa enzyme | AID 1527, 2009 | actives 0.89% (n = 290,000) | purified VIM-2, nitrocefin hydrolysis, epi-absorbance fluorescence | inhibition, % at 5.6 µM;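 active = inhibition above the mean of all tested compounds plus 3 SD, cutoff set per screening run, cut at about 7.5% in these data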;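 note: red hydrolysis product quenches plate fluorescence so inhibitors raise well fluorescence; 0% = enzyme with DMSO and 100% = DMSO without enzyme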
pPAFAH FP inh = pPAFAH enzyme inhibitors, primary screen, biochemical, fluorescence polarization, human; actives 1.5% (n = 330,000); inhibition, % at 3.39 µM; Platelet-activating factor acetylhydrolase (Homo sapiens), Q13093; recombinant pPAFAH, FP-rhodamine probe fluorescence polarization;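 active = inhibition above the mean inhibition across the screen plus 3 SD, cut at about 25% in these data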;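 note: inhibitors block binding of the rhodamine activity-based probe so polarization drops; 0% = enzyme with DMSO and 100% = wells lacking pPAFAH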
IMP-1 inh = IMP-1 metallo-beta-lactamase inhibitors, primary screen, biochemical, epi-absorbance readout, Pseudomonas aeruginosa enzyme. metallo-beta-lactamase IMP-1 (Pseudomonas aeruginosa). purified IMP-1, nitrocefin hydrolysis, epi-absorbance fluorescence. inhibition, % at 5.6 µM. actives 0.45% (n = 290,000). AID 1556, 2009;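 active = inhibition above the mean plus 3 SD of all compounds in the same screening run, cut at about 4.5% in these data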;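 note: 0% = IMP-1 with DMSO and 100% = DMSO wells lacking enzyme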
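system = purified recombinant IMP-1 beta-lactamase | amount = 0.2 nM IMP-1, as dispensed | medium = HEPES buffer pH 7.1 with ZnSO4 and Brij 35 | times = 25 °C, 15 min preincubation, 25 min reaction | detection = plate fluorescence quenching by hydrolysis product, ex 480/em 530 nm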
PAFAH2 inh = PAFAH2 enzyme inhibitors, primary screen, biochemical, fluorescence polarization, human; recombinant PAFAH2, FP-rhodamine activity probe; AID 492956, 2010; Platelet-activating factor acetylhydrolase 2, cytoplasmic (Homo sapiens), Q99487; actives 0.99% (n = 340,000); inhibition, % at 3.39 µM;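 active = inhibition above the mean over all tested compounds plus 3 SD, cut at about 30% in these data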;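 note: inhibitors block probe labeling of enzyme so polarization drops; 0% = enzyme with DMSO and 100% = wells lacking PAFAH2 protein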
PAFAH1B2 inh = PAFAH1B2 enzyme inhibitors, primary screen, biochemical, fluorescence polarization, human. Platelet-activating factor acetylhydrolase IB subunit alpha2 (Homo sapiens), P68402. recombinant PAFAH1B2, FP-rhodamine activity probe. inhibition, % at 3.39 µM. actives 1.2% (n = 340,000). AID 492953, 2010;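 active = inhibition above the mean of all tested compounds plus 3 SD, cut at about 24% in these data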;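 note: 0% = enzyme with DMSO and 100% = wells lacking PAFAH1B2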
Target sequence (P68402 whole entry, looked up): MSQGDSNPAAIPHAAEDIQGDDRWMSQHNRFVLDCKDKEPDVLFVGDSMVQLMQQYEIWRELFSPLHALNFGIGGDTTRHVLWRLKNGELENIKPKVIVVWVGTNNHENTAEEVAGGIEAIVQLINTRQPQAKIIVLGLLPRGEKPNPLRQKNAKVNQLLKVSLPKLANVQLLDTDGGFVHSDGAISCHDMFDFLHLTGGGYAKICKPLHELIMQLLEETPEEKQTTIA
PAFAH1B3 inh = PAFAH1B3 enzyme inhibitors, primary screen, biochemical, fluorescence polarization, human; Platelet-activating factor acetylhydrolase IB subunit alpha1 (Homo sapiens), Q15102; recombinant PAFAH1B3, FP-rhodamine probe; inhibition, % at 3.39 µM; actives 0.28% (n = 340,000);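 active = inhibition above the screen-wide average of all tested compounds plus 3 SD, cut at about 25% in these data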;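 note: 0% = enzyme with DMSO only and 100% = wells lacking PAFAH1B3 protein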
Target sequence (Q15102 whole entry, looked up): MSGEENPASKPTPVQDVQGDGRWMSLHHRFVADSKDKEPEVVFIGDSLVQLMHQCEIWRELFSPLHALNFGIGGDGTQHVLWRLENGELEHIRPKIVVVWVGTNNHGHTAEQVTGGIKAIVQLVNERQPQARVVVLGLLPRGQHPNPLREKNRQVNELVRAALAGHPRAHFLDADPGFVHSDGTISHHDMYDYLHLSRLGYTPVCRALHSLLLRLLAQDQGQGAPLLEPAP
The depositor's hits bear a star; nt = not tested or not shown.

SMILES | VIM-2 inhibitor | pPAFAH FP inh | IMP-1 inh | PAFAH2 inh | PAFAH1B2 inh | PAFAH1B3 inh
CC(C)CNc1nc(N)c([N+](=O)[O-])c(N2CCCCCC2)n1 | -2 | 5 | -2 | -3 | 8 | 11
O=C(CCNC(=O)c1ccc(Cl)cc1)Nc1cccc(S(=O)(=O)N2CCCCC2)c1 | nt | 1 | nt | 0 | 4 | 2
Cc1ccc(SC2=C(N(C)C)C(=O)c3ccccc3C2=O)cc1 | nt | nt | nt | 19 | 25* | 34*
CCC(c1ccccc1)c1nc(-c2ccccn2)no1 (configuration not stated) | -1 | -1 | -3 | 2 | 27* | 10
Cc1cc(NCCN2CCOCC2)c2ccc3ccccc3c2n1 | 8.8* | 1 | -3 | 0 | 1 | 0
CCN(CC(=O)Nc1c(F)cccc1F)C(=O)CC1CCCCC1 | nt | 0 | nt | 5 | 3 | -3
Nc1cccc2c(O)cc(S(=O)(=O)O)cc12 | nt | nt | nt | 67* | 71* | 77*
CCN(CC)C(=O)[C@H]1C[C@H](CC(=O)NC/C=C(\C)CCC=C(C)C)C(=O)N2CCc3c([nH]c4cc(-c5ccco5)ccc34)[C@]12C | nt | 33* | nt | 7 | 6 | 3
O=C(CCC(=O)N(CC(=O)NC1CCCC1)Cc1ccc(F)cc1)Nc1nccs1 | -4 | 1 | -3 | 2 | 1 | 1
Cc1ccc(S(=O)(=O)CCC(=O)OCC(=O)N2c3ccccc3NC(=O)C2(C)C)cc1 | nt | 8 | nt | 8 | 30* | 0
N#Cc1ccc(S(=O)(=O)N2CCN(Cc3cccs3)CC2)cc1 | nt | 4 | nt | 0 | 7 | 1
O=C(NC(n1ccc(=O)[nH]c1=O)C(Cl)(Cl)Cl)C12CC3CC(CC(C3)C1)C2 (configuration not stated) | 1 | 8 | 1 | -4 | 27* | 6
COc1ccc(/C=C\C(=O)O[C@@H]2C(O)C(O[C@@H]3OC(C)[C@H](O[C@@H]4OCC(O[C@H]5O[C@H](CO)[C@@H](O)C(O)C5O)C(O)C4O)C(O)C3O)[C@H](OC(=O)[C@]34CCC(C)(C)C[C@@H]3C3=CCC5[C@@]6(C)CC(O)C(O[C@@H]7OC(CO)C(O)[C@H](O)[C@H]7O)[C@@](C)(C(=O)O)C6CC[C@@]5(C)[C@]3(CO)CC4)O[C@H]2C)cc1 (some centres not stated) | nt | -1 | nt | 7 | 2 | -1
O=C(CCc1ccc(S(=O)(=O)N2CCOCC2)cc1)OCC(=O)c1ccccc1 | nt | 8 | nt | 1 | 4 | 12
CC(=O)c1cccc(N(C(=O)Cn2nnc3ccccc32)C(C(=O)NC2CCCCC2)c2cn(C)nc2C)c1 (configuration not stated) | -2 | -7 | -2 | 0 | -2 | -9
CCCN1CCN(C(=O)Cn2nc(C)n3c(cc4c(OC)cccc43)c2=O)CC1 | nt | nt | nt | -2 | 5 | 5
Cc1cccc(N2CCN(C(=O)COc3ccc4c(c3)CCC4)CC2C)c1 (configuration not stated) | nt | 6 | nt | 3 | -4 | 2
Cc1nc2ccccc2c2oc(C(=O)N3CCCC(C)C3)cc12 (configuration not stated) | 9.6* | 1 | -1 | -2 | 3 | 1
CC(=O)N1CCN(C(=O)COC(=O)/C=C/c2ccc(C(F)(F)F)cc2)CC1 | nt | 2 | nt | -5 | 4 | 3
CCOC(=O)CNc1nc(OCC#N)nc(N2CCOCC2)n1 | -2 | 0 | 20* | -3 | 1 | -10
O=C(O)CC/C(=N\NC(=O)c1ccncc1)c1ccccc1 | -1 | 2 | -3 | 3 | 1 | 5
CC(=O)c1ccc(NC(=O)C2CCCN(S(=O)(=O)c3cccc4nonc34)C2)cc1 (configuration not stated) | 0 | -2 | -2 | -2 | 29* | 7
Cc1ccc(C(c2nnnn2Cc2ccccc2)N2CCN(Cc3ccccc3)CC2)cc1 (configuration not stated) | -1 | -2 | -1 | 0 | 31* | 1
COc1ccc(N2CCN(C(=O)COC(=O)c3ccc(CSC)o3)CC2)cc1 | nt | 4 | nt | 5 | 2 | -1
C=CCn1c(=N)c(S(=O)(=O)c2ccc(C)c(C)c2)cc2c(=O)n3ccccc3nc21 | 12* | 2 | -1 | 7 | 5 | 1
SMILES | VIM-2 inhibitor | pPAFAH FP inh | IMP-1 inh | PAFAH2 inh | PAFAH1B2 inh | PAFAH1B3 inh
NC(=S)Nc1ccc(S(=O)(=O)c2ccc(NC(N)=S)cc2)cc1 | -5 | 3 | 11* | -29 | -13 | -10
Cc1ccc(O)c(NC(=S)NC(=O)/C=C/c2ccco2)c1 | -1 | 25* | -3 | -5 | 2 | 7
O=C(NCCc1ccc(Cl)cc1)c1ccc2ccccc2n1 | 1 | 8 | -4 | 8 | 25* | 2
Nc1c2c(=O)[nH]c(O)cc2nn1-c1ccccc1 | nt | nt | nt | 3 | 3 | 5
CN(C)c1ccc(/C=C/c2ccc3ccccc3n2)cc1 | 1 | 12 | 2 | 5 | 2 | 6
CC(NC(=O)COC(=O)c1ccc([N+](=O)[O-])s1)c1ccccc1 (configuration not stated) | -2 | 25* | -2 | 7 | 9 | 16
COc1cc(C)ccc1OCc1cc(C(=O)N2CCCCCCC2)no1 | 1 | -2 | -2 | 5 | -1 | 8
CC(C)Cc1ccc(C(C)NC(=O)Cc2ccc(S(=O)(=O)N3CCOCC3)s2)cc1 (configuration not stated) | nt | 30* | nt | 0 | 4 | 1
FC(F)(F)c1cc(Cl)c2nnc(-c3ccccn3)n2c1 | 8.1* | 3 | -4 | 9 | 10 | 5
O=C(Nc1ccc(Cl)cc1)Nc1nnc(-c2ccncc2)s1 | -3 | 1 | -4 | 4 | -3 | 8
NNC(=O)c1nc(-c2ccccc2)cc(-c2ccccc2)n1 | -1 | nt | -4 | -3 | -2 | -1
Nc1nc(SCC(=O)C23CC4CC(CC(C4)C2)C3)n[nH]1 | -1 | 3 | -3 | 0 | 27* | -2
COc1ccc(OC)c(C(=O)CN2CCN(S(=O)(=O)c3ccc(Br)cc3)CC2)c1 | -2 | 7 | -3 | 3 | 29* | 5
O=C(Nc1cc(S(=O)(=O)N2CCCC2)ccc1Cl)C1=COCCO1 | -2 | 8 | -5 | -5 | 4 | 2
CC1(C)C(=O)Nc2ccccc2N1C(=O)COC(=O)Cc1ccc(Cl)c(Cl)c1 | nt | 20 | nt | 8 | 28* | 9
COC(=O)c1c(C)oc2c1cc(NS(=O)(=O)c1ccc(C(=O)O)cc1)c1ccccc12 | 0 | 24 | 7.3* | 7 | -2 | 1
c1ccc2c(c1)[nH]c1ccccc12 | nt | -2 | nt | 1 | 25* | 9
CCn1c(SCC(=O)N/N=C/C=C\c2ccco2)nc2ccccc21 | -2 | 25* | -3 | 5 | -3 | -6
CC(NC(=O)CSc1nc(C2CC2)n(-c2ccccc2)n1)c1ccco1 (configuration not stated) | nt | 3 | nt | 1 | -2 | 3
Cc1cc(Br)cc(Cl)c1OC(=O)c1ccncc1 | 0 | -3 | -3 | 7 | 5 | -6
CC(Oc1ccc(F)cc1)C(=O)Nc1cc(S(=O)(=O)N2CCOCC2)ccc1N1CCCCC1 (configuration not stated) | nt | 0 | nt | 8 | 5 | -1
O=[N+]([O-])c1ccc(S(=O)(=O)c2cccc(C(F)(F)F)c2)nc1 | nt | 3 | nt | -2 | 10 | -2
COC(=O)c1ccc(/C=N/OCC(=O)NC2CCCC(C)C2C)cc1 (configuration not stated) | -2 | 7 | 0 | 5 | 5 | 4

High-throughput results (PubChem)
